Measurements collected from several papers.
Organism: Mycobacterium tuberculosis
Effect on: microbial growth

SMILES | assay | test system | setting | MIC
COc1c(N2C[C@@H]3CCCN[C@@H]3C2)c(F)cc2c(=O)c(C(=O)O)cn(C3CC3)c12 |  | H37RV |  | 0.125 µg/mL
CCc1nc2[nH]c(=O)n(O)c(=O)c2s1 |  |  |  | 46.4 µM
CC(CNc1cc(-c2ccccn2)nc2nncn12)c1ccccc1 (stereo not shown) |  | H37RV | 5 days | > 100 µM
CO[C@H]1/C=C/O[C@@]2(C)Oc3c(C)c(O)c4c(O)c(c(/C=N/N5CCN(C)CC5)c(O)c4c3C2=O)NC(=O)/C(C)=C\C=C\[C@H](C)[C@H](O)[C@@H](C)[C@@H](O)[C@@H](C)[C@H](OC(C)=O)[C@@H]1C | resazurin | H37RV | 7 days | 0.1 µg/mL
Brc1ccc(CCNc2cc(-c3ccccn3)nc3nncn23)cc1 |  | H37RV |  | 1.1 µM
CC[C@@H](CO)NCCN[C@@H](CC)CO | resazurin | H37RV |  | 2.45 µM
Cc1ccc(CCNc2cc(C3CCCO3)nc3nncn23)cc1 (stereo not shown) |  | H37RV |  | 47 µM
C#CCNC(=O)c1c(-c2ccc(OC)cc2)oc2ccc(O)c(CN3CCCCC3)c12 |  | CDC1551 |  | 0.8 µM
COC(=O)C=C1SC(=NN=Cc2ccc(OC(=O)CN3C(=O)CSC3=O)cc2)NC1=O | resazurin | H37RV |  | 34.6 µM
CCc1cc(=O)c2c(OCC3CO3)c3ccoc3c(OC)c2o1 (stereo not shown) | resazurin |  | 21 days | 64 µg/mL
O=C(Cc1ccccc1)Nc1cc(-c2ccccn2)nc2nncn12 |  | H37RV |  | 2 µM
CC[C@@H](CO)NCCN[C@@H](CC)CO | resazurin | H37RV | 5 days | 1 µg/mL
CO[C@H]1/C=C/O[C@@]2(C)Oc3c(C)c(O)c4c(O)c(c(/C=N/N5CCN(C)CC5)c(O)c4c3C2=O)NC(=O)/C(C)=C\C=C\[C@H](C)[C@H](O)[C@@H](C)[C@@H](O)[C@@H](C)[C@H](OC(C)=O)[C@@H]1C | resazurin |  | 21 days | 64 µg/mL
FC(F)Oc1ccc(CCNc2cc(-c3ccccn3)nc3nncn23)cc1 |  | H37RV |  | 1.1 µM
CO[C@H]1/C=C/O[C@@]2(C)Oc3c(C)c(O)c4c(O)c(c(/C=N/N5CCN(C6CCCC6)CC5)c(O)c4c3C2=O)NC(=O)/C(C)=C\C=C\[C@H](C)[C@H](O)[C@@H](C)[C@@H](O)[C@@H](C)[C@H](OC(C)=O)[C@@H]1C | resazurin | H37RV | 7 days | 0.2 µg/mL
CCc1cc(=O)c2c(O)c3ccoc3c(OC)c2o1 | resazurin | H37RV | 21 days | 512 µg/mL
[H]/N=C(/N)N[C@H]1[C@H](O)[C@@H](O)[C@H](O[C@@H]2O[C@@H](C)[C@](O)(C=O)[C@H]2O[C@@H]2O[C@@H](CO)[C@H](O)[C@@H](O)[C@@H]2NC)[C@@H](N/C(N)=N\[H])[C@@H]1O | resazurin | H37RV | 5 days | 1 µg/mL
NC(=S)NN=Cc1ccc(OC(=O)CN2C(=O)CSC2=O)c(Cl)c1 | resazurin | H37RV |  | 5.17 µM
O=c1[nH]c2ncsc2c(=O)n1O |  |  |  | 27.4 µM

SMILES | assay | test system | setting | MIC
CC(=O)NC[C@H]1CN(c2ccc(N3CCOCC3)c(F)c2)C(=O)O1 | resazurin | H37RV | 21 days | 0.003 µg/mL
NNC(=O)c1ccncc1 |  | H37RV |  | 0.62 µM
NC(=S)NN=Cc1ccc(OC(=O)CN2C(=O)CSC2=O)c(Br)c1 | resazurin | H37RV |  | 9.27 µM
COc1nc2ccc(Br)cc2cc1[C@@H](c1ccccc1)[C@@](O)(CCN(C)C)c1cccc2ccccc12 |  | H37RV |  | 0.31 µM
CC(C)c1nc2[nH]c(=O)n(O)c(=O)c2s1 |  |  |  | 65.4 µM
C#CC[N+]1(CC)CCc2c(sc(NC(=O)c3c(F)c(F)c(F)c(F)c3F)c2C(=O)OCC)C1 (stereo not shown) |  | CDC1551 |  | 5.8 µM
O=c1[nH]c2nc(-c3cccnc3)sc2c(=O)n1O |  |  |  | > 100 µM
CCc1cc(=O)c2c(OCC(O)CN(CC)CC)c3ccoc3c(OC)c2o1 (stereo not shown) | resazurin |  | 21 days | 64 µg/mL
CCOC(=O)c1c(-c2ccc(OC)cc2)oc2ccc(O)c(CN3CCN(Cc4cn(C[C@H]5O[C@H](O[C@H]6O[C@H](CO)[C@@H](O)[C@H](O)[C@H]6O)[C@H](O)[C@@H](O)[C@@H]5O)nn4)CC3)c12 |  | CDC1551 |  | 5.3 µM
CCc1cc(=O)c2c(OCC(O)CNC(C)(C)C)c3ccoc3c(OC)c2o1 (stereo not shown) | resazurin | H37RV | 21 days | 128 µg/mL
CCCCCc1ccc(Nc2cc(-c3ccccn3)nc3nncn23)cc1 |  | H37RV |  | > 100 µM
[H]/N=C(/N)N[C@H]1[C@H](O)[C@@H](O)[C@H](O[C@@H]2O[C@@H](C)[C@](O)(C=O)[C@H]2O[C@@H]2O[C@@H](CO)[C@H](O)[C@@H](O)[C@@H]2NC)[C@@H](N/C(N)=N\[H])[C@@H]1O | resazurin | H37RV | 21 days | 0.25 µg/mL
NNC(=O)c1ccncc1 | resazurin | H37RV |  | 0.228 µM
CCc1cc(=O)c2c(OCC(O)CN3CCOCC3)c3ccoc3c(OC)c2o1 (stereo not shown) | resazurin |  | 21 days | 64 µg/mL
c1ccc(CCOc2cc(-c3ccccn3)nc3ncnn23)cc1 |  | H37RV |  | > 100 µM
NNC(=O)c1ccncc1 |  | H37RA |  | 0.34 µM
COc1ccc(-c2oc3ccc(O)c(CN4CCCCC4)c3c2C(=O)NCc2cn(C[C@H]3O[C@H](O[C@H]4O[C@H](CO)[C@@H](O)[C@H](O)[C@H]4O)[C@H](O)[C@@H](O)[C@@H]3O)nn2)cc1 |  | CDC1551 |  | 0.7 µM
FC(F)(F)c1ccc(CCNc2cc(-c3ccccn3)nc3nnc(C4CC4)n23)cc1 |  | H37RV |  | 42 µM
